# Key:
# SHP1 = assay: In vitro phosphatase activity assay, phospho-EGFR peptide substrate; type: biochemical
# [1] = target: T1, SHP2 PTP domain (GST-SHP2 PTP) (Homo sapiens, UniProt Q06124); type: biochemical; conditions: phospho-EGFR peptide substrate
# T1 sequence (Q06124 247-517 limits assumed): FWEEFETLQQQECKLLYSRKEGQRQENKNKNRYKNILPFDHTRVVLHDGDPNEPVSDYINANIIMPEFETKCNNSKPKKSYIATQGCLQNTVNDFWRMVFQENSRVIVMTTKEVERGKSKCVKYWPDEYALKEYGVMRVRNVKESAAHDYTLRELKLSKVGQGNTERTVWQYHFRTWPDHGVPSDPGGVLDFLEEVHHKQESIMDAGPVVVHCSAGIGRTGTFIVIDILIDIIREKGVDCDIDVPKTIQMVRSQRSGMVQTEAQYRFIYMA
# Method in brief: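 In-house purified GST-SHP2 PTP domain (0.5 μg) was preincubated with test compound at various concentrations for 30 min at room temperature. Buffer: 25 mM Tris-HCl pH 7.4, 50 mM NaCl, 5 mM DTT, 2.5 mM EDTA. EGFR pTyr peptide (DADEpYLIPQQG) was added to 0.2 mM final, then 30°C for 30 min. Released phosphate was detected with Malachite Green, reading OD620 after 10 min.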
# U937 cells = assay: Apoptosis, Annexin V staining, FACS; type: cell-based, human; conditions: 24 hours
# [2] = system: U937 human lymphoma cells (PTPN11 G60R); assay: Cell proliferation assay; type: cell-based; conditions: 48 hours
# [3] = system: JMML cells (PTPN11E76K/+); assay: Total cell number in GM-CSF-containing medium; type: cell-based, human
# [4] = system: myeloid progenitors from PTPN11E76K/+ mice; assay: Colony-forming unit assay, GM-CSF; type: cell-based, mouse; conditions: GM-CSF 1.0 ng/mL, 7 days
# Method in brief: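 Bone marrow from PTPN11E76K/+/Mx1-Cre+ and PTPN11+/+/Mx1-Cre+ mice was plated at 5×10^4 cells/mL in 0.9% methylcellulose IMDM with 30% FBS, glutamine, β-mercaptoethanol and GM-CSF (1.0 ng/mL), with test compound at varying doses or DMSO. CFU-GM and CFU-M colonies were counted after 7 days at 37°C in 5% CO2 and normalized to colonies from DMSO-treated WT cells. Triplicates, two independent experiments.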
# [5] = system: IL-3-induced activation of Erk, Akt, Jak2, and Stat5; assay: IL-3 signaling in Ba/F3 cells, immunoblotting; type: cell-based
# Method in brief: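 Ba/F3 cells were starved overnight in serum- and cytokine-free RPMI 1640, pretreated for 3 h with test compound (20 μM for the time course, graded concentrations for dose response), then stimulated with IL-3 (1.0 ng/mL) for set times or 10 min. RIPA lysates (50 μg protein) were run on 10% SDS-PAGE and immunoblotted for p-Erk, p-Akt, p-Jak2 and p-Stat5 with ECL detection. Blots were reprobed for total proteins; three repeats.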
# SHP2 = assay: Reversibility test by extensive washing of the enzyme-inhibitor complex; type: biochemical
# SHP2 PTP domain = assay: Fluorescence titration; type: binding; conditions: increasing compound concentrations
# Method in brief: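 Intrinsic tryptophan fluorescence of the GST-fused SHP2 PTP domain (purified), diluted in 20 mM Tris-HCl pH 7.5. Protein level is held constant while test compound is raised stepwise. Spectra are recorded on a luminescence spectrometer, and fluorescence is plotted against log compound concentration (M). The experiment was repeated twice; data are mean±S.E.M. of triplicates.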
# Hela cells = assay: HeLa cell growth after control or SHP2 siRNA; type: cell-based; conditions: 24 hours treatment
# Method in brief: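 HeLa cells were transfected with control or SHP2 siRNA (400 pmoles/8.0×10^5 cells). After 48 h they were exposed to test compound at graded concentrations or DMSO, and cell numbers were determined 24 h later. Treated knockdown and control cells were each normalized to their untreated counterparts. Knockdown was confirmed by anti-SHP2 immunoblot with β-actin as loading control. Triplicates; three experiments.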
# H661 cells = assay: Cell cycle analysis; type: cell-based, human
# GST-SHP2 PTP = assay: Enzymatic kinetic analyses; type: biochemical; conditions: Cryptotanshinone 25 μM
# [6] = system: myeloid blasts from JMML patients with the PTPN11E76K/+ mutation; assay: Colony-forming unit assay, GM-CSF; type: cell-based, human; conditions: GM-CSF 1.0 ng/mL, 14 days
# Method in brief: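 Bone marrow cells or splenocytes from JMML patients carrying PTPN11E76K/+ were plated at 5×10^4 cells/mL in 0.9% methylcellulose IMDM with 30% FBS, glutamine (10^-4 M), β-mercaptoethanol (3.3×10^-5 M) and GM-CSF (1.0 ng/mL), plus test compound at varying doses or matching DMSO. After 14 days at 37°C in 5% CO2, CFU-GM and CFU-M colonies were counted and normalized to DMSO-treated cells. Three patient samples were run in triplicate.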
# [7] = system: H661 human lung cancer cells (PTPN11 N58S); assay: Cell proliferation assay; type: cell-based; conditions: 48 hours
# [8] = system: PTPN11E76K/+ mouse embryonic fibroblasts; assay: MEF cell growth; type: cell-based; conditions: Cryptotanshinone 20 μM
# [9] = system: WT mouse embryonic fibroblasts; assay: MEF cell growth; type: cell-based; conditions: Cryptotanshinone 20 μM
structure (smiles),measurement,setting,value
Cc1coc2c1C(=O)C(=O)c1c-2ccc2c1CCCC2(C)C [Tanshinone IIA],selectivity between SHP2 and SHP1,SHP1,no selectivity between SHP2 and SHP1
same,"SHP2 IC50, fold lower than that of Cryptotanshinone",[1],8.69 fold
Cc1coc2c1C(=O)C(=O)c1c-2ccc2c(C)cccc12 [Tanshinone I],selectivity between SHP2 and SHP1,SHP1,no selectivity between SHP2 and SHP1
same,"SHP2 IC50, fold lower than that of Cryptotanshinone",[1],8.75 fold
C[C@H]1COC2=C1C(=O)C(=O)c1c2ccc2c1CCCC2(C)C [Cryptotanshinone],apoptosis in U937 cells,U937 cells,robust induction of apoptosis
same,cell proliferation of U937 cells,[2],decreased cell proliferation in a dose-dependent manner
same,total cell number of JMML cells,[3],greatly decreased
same,colony-forming capabilities of mutant SHP2-expressing progenitors,[4],significantly reduced
same,tyrosine-phosphorylation of Gab2 and Gab2-SHP2 interaction,[5],markedly decreased
same,"IL-3-induced activation of Erk, Akt, Jak2, and Stat5 (phosphorylation levels)","[5]; 3 hours pretreatment, IL-3 1.0 ng/mL",greatly suppressed
same,reversibility of SHP2 inhibition,SHP2,irreversible inhibitor
same,quenching of SHP2 fluorescence,SHP2 PTP domain,strong quenching of SHP2 fluorescence in a dose-dependent manner
same,proliferation of control siRNA cells,Hela cells,decreased
same,sensitivity of SHP2-depleted cells,Hela cells; SHP2 siRNA,much less sensitive
same,cell cycle effect in H661 cells,H661 cells,G1-S arrest
same,change of Vmax by inhibitor,GST-SHP2 PTP,decreased
same,type of inhibition,GST-SHP2 PTP,mixed-type inhibitor
same,colony formation of JMML myeloid blasts,[6],exquisitely sensitive
same,cell proliferation of H661 cells,[7],decreased cell proliferation in a dose-dependent manner
same,cell growth of PTPN11E76K/+ MEFs,[8],decreased cell growth
same,sensitivity of PTPN11E76K/+ MEFs relative to WT,[8],more sensitive
same,cell growth of WT MEFs,[9],decreased cell growth
Cc1cccc2c3c(ccc12)C1=C(C(=O)C3=O)[C@@H](C)CO1 [Dihydrotanshinone],selectivity between SHP2 and SHP1,SHP1,no selectivity between SHP2 and SHP1
same,"SHP2 IC50, fold lower than that of Cryptotanshinone",[1],5.71 fold

# From publication PMC4159095 (Journal of medicinal chemistry, 2013)
